Measurements from ChEMBL document CHEMBL1129428 (J Med Chem, 1996).

What was measured:
[1] = system: Rattus norvegicus; test: Compound was tested for anticonvulsant activity after Oral Administration into Rats by using MES screen test after 4h,dose 30 mg/kg; number of rats out of four which were protected; type: functional
Summary of the method: (§1)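 Rats received the compound orally. […] Rats were tested in the MES screen at 0.25, 0.5, 1, 2 and 4 h. Each value is the number of rats protected out of 4. The test followed NINDS procedures.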

[2] = system: Rattus norvegicus; test: Compound was tested for anticonvulsant activity after Oral Administration into Rats by using MES screen test after 0.25h,dose 30 mg/kg; No activity was demonstarted; type: functional, organism-based; parameters: dose 30 mg/kg; summary of the method: as §1
[3] = system: Rattus norvegicus; test: Compound was tested for anticonvulsant activity after Oral Administration into Rats by using MES screen test after 2h,dose 30 mg/kg; number of rats out of four which were protected; type: functional; summary of the method: as §1
[4] = system: Rattus norvegicus; test: Compound was tested for anticonvulsant activity after Oral Administration into Rats by using MES screen test after 0.5h,dose 30 mg/kg; No activity was demonstarted; type: functional, organism-based; parameters: dose 30 mg/kg; summary of the method: as §1
[5] = system: Rattus norvegicus; test: Compound was tested for anticonvulsant activity after Oral Administration into Rats by using MES screen test after 1h,dose 30 mg/kg; number of rats out of four which were protected; type: functional; summary of the method: as §1
[6] = system: Mus musculus; test: Anticonvulsant activity after intraperitoneal injection into mice by using MES screen test after 0.5 hr; type: functional
[7] = system: Mus musculus; test: Anticonvulsant activity after intraperitoneal injection into mice measured in a maximal electroshock scree (MES) screen; type: functional
[8] = system: Mus musculus; test: Anticonvulsant activity after intraperitoneal injection into mice by using scPTZ screen after 0.5 hr; type: functional
[9] = system: Mus musculus; test: Anticonvulsant activity after intraperitoneal injection into mice by using scPTZ screen test after 4 hr; type: functional
[10] = system: Mus musculus; test: Toxicity after intraperitoneal injection into mice by using toxicity screen test after 0.5 hr; type: organism-based; details: in vivo, ip
Summary of the method: (§2)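 Mice injected intraperitoneally at 30, 100 and 300 mg/kg and examined 0.5 and 4 h afterwards. Each entry is the minimum dose giving activity (MES protection, scPTZ protection, or rotorod failure for neurotoxicity) in half or more of the mice. Activity is called absent if nothing occurs at 300 mg/kg.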

[11] = system: Mus musculus; test: Compound was tested for toxicity after intraperitoneal injection into mice by using toxicity screen test after 4 hr; type: organism-based; details: in vivo, ip; summary of the method: as §2
[12] = system: Rattus norvegicus; test: Compound was tested for anticonvulsant activity after Oral Administration into Rats by using MES screen test after 0.25h,dose 12.5 mg/kg; No activity was demonstarted; type: functional, organism-based; parameters: dose 12.5 mg/kg; summary of the method: as §1
[13] = system: Rattus norvegicus; test: Compound was tested for anticonvulsant activity after Oral Administration into Rats by using MES screen test after 4h,dose 12.5 mg/kg; number of rats out of four which were protected; type: functional; summary of the method: as §1
[14] = system: Rattus norvegicus; test: Compound was tested for anticonvulsant activity after Oral Administration into Rats by using MES screen test after 0.5h,dose 12.5 mg/kg; No activity was demonstarted; type: functional, organism-based; parameters: dose 12.5 mg/kg; summary of the method: as §1
[15] = system: Rattus norvegicus; test: Compound was tested for anticonvulsant activity after Oral Administration into Rats by using MES screen test after 1h,dose 12.5 mg/kg; No activity was demonstarted; type: functional, organism-based; parameters: dose 12.5 mg/kg; summary of the method: as §1
[16] = system: Rattus norvegicus; test: Compound was tested for anticonvulsant activity after Oral Administration into rat by using MES screen test after 4 hr; type: functional
Summary of the method: (§3)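 Rats dosed orally, typically at 50 mg/kg first, then mostly 12.5 mg/kg (some compounds at 30 mg/kg), and tested by maximal electroshock. Four rats per compound, scored at 0.25, 0.5, 1, 2 and 4 h as the number of rats protected out of 4.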

[17] = Compound was tested for toxicity after oral administration in rat by using neurotoxicity screen test after 2 hr; type: organism-based; details: in vivo
Summary of the method: (§4)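 Rat neurotoxicity after oral dosing, observed at 0.25, 0.5, 1, 2, 4, 6, 8 and 24 h (8 h omitted for one compound).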

[18] = system: Rattus norvegicus; test: Compound was tested for anticonvulsant activity after Oral Administration into Rats by using MES screen test after 2h,dose 12.5 mg/kg; No activity was demonstarted; type: functional, organism-based; parameters: dose 12.5 mg/kg; summary of the method: as §1
[19] = Protection index = TD50/ED50 (MES); type: ADME, organism-based; details: rat, in vivo; read-out: PI
[20] = system: Mus musculus; test: Compound was tested for anticonvulsant activity after intraperitoneal injection into mice by using MES screen test after 1 hr; type: functional; details: ip
Summary of the method: (§5)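 Quantitative intraperitoneal mouse testing in the MES, scPTZ or rotorod neurotoxicity screens at the peak time given for each compound (0.25–2 h). ED50 or TD50 reported in mg/kg with 95% CI and slope (SE).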

[21] = Compound was tested for toxicity after intraperitoneal injection into mice by using neurotoxicity screen test after 2 hr; type: organism-based; details: mouse, in vivo, ip; summary of the method: as §5
[22] = system: Rattus norvegicus; test: Compound was tested for anticonvulsant activity after Oral Administration into Rats by using MES screen test after 4h,dose 50 mg/kg; number of rats out of four which were protected; type: functional; summary of the method: as §1
[23] = system: Rattus norvegicus; test: Compound was tested for anticonvulsant activity after Oral Administration into Rats by using MES screen test after 2h,dose 50 mg/kg; number of rats out of four which were protected; type: functional; summary of the method: as §1
[24] = system: Rattus norvegicus; test: Compound was tested for anticonvulsant activity after Oral Administration into Rats by using MES screen test after 0.25h,dose 50 mg/kg; number of rats out of four which were protected; type: functional; summary of the method: as §1
[25] = system: Rattus norvegicus; test: Compound was tested for anticonvulsant activity after Oral Administration into Rats by using MES screen test after 0.5h,dose 50 mg/kg; number of rats out of four which were protected.; type: functional; summary of the method: as §1
[26] = system: Rattus norvegicus; test: Compound was tested for anticonvulsant activity after Oral Administration into Rats by using MES screen test after 1h,dose 50 mg/kg; number of rats out of four which were protected; type: functional; summary of the method: as §1
[27] = system: Mus musculus; test: Compound was tested for anticonvulsant activity after intraperitoneal injection into mice by using scPTZ screen test after 1 hr; type: functional; details: ip; summary of the method: as §5
[28] = Protection index = TD50/ED50 (MES); details: mouse, in vivo; read-out: PI
[29] = system: Mus musculus; test: Compound was tested for anticonvulsant activity after intraperitoneal injection into mice by using MES screen test after 2 hr; type: functional; details: ip; summary of the method: as §5
[30] = system: Mus musculus; test: Compound was tested for anticonvulsant activity after intraperitoneal injection into mice by using scPTZ screen test after 2 hr; type: functional; details: ip; summary of the method: as §5
[31] = system: Rattus norvegicus; test: Compound was tested for anticonvulsant activity after Oral Administration into Rats by using MES screen test after 0.25h,dose 12.5 mg/kg; number of rats out of four which were protected; type: functional; summary of the method: as §1
[32] = system: Rattus norvegicus; test: Anticonvulsant activity after oral administration into rats; type: functional; parameters: concentration or dose not given beside the values
[33] = system: Rattus norvegicus; test: Compound was tested for anticonvulsant activity after Oral Administration into Rats by using MES screen test after 1h,dose 12.5 mg/kg; number of rats out of four which were protected; type: functional; summary of the method: as §1
[34] = Compound was tested for toxicity after oral administration in rat by using neurotoxicity screen test after 0.25-24 hr; type: organism-based; details: in vivo; summary of the method: as §4
[35] = system: Rattus norvegicus; test: Compound was tested for anticonvulsant activity after Oral Administration into Rats by using MES screen test after 2h,dose 12.5 mg/kg; number of rats out of four which were protected; type: functional; summary of the method: as §1
[36] = system: Rattus norvegicus; test: Compound was tested for anticonvulsant activity after Oral Administration into Rats by using MES screen test after 0.25h,dose 50 mg/kg; No activity was demonstarted; type: functional, organism-based; parameters: dose 50 mg/kg; summary of the method: as §1
[37] = system: Rattus norvegicus; test: Compound was tested for anticonvulsant activity after Oral Administration into Rats by using MES screen test after 0.5h,dose 50 mg/kg; No activity was demonstarted; type: functional, organism-based; parameters: dose 50 mg/kg; summary of the method: as §1
[38] = system: Rattus norvegicus; test: Compound was tested for anticonvulsant activity after Oral Administration into rat by using MES screen test after 2 hr; type: functional; summary of the method: as §3
[39] = system: Rattus norvegicus; test: Compound was tested for anticonvulsant activity after Oral Administration into Rats by using MES screen test after 4h,dose 12.50 mg/kg; number of rats out of four which were protected; type: functional; details: dose 12.5 mg/kg; summary of the method: as §1
[40] = Partition coefficient (logP); type: physicochemical; details: octanol/water
Summary of the method: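 Partition between 1-octanol and buffer at pH 7.4, with solutions prepared in 1-octanol before buffer is added. Quantified by UV, using λmax and ε values measured in 1-octanol.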

Compound: NC(=O)N/N=C\c1ccccc1Oc1ccc(F)cc1
- Activity [1]: 1
- Activity [2]: No activity
- Activity [3]: 2
- Activity [4]: No activity
- Activity [5]: 1

Compound: CCCCOc1ccc(Oc2ccc(/C=N/NC(N)=O)cc2)cc1
- Dose [6]: 300 mg/kg
- Dose [7]: 100 mg/kg
- Dose [8]: 300 mg/kg
- Dose [9]: 300 mg/kg
- Dose [10]: 300 mg/kg
- Dose [11]: 300 mg/kg
- Activity [12]: No activity
- Activity [13]: 2
- Activity [14]: No activity
- Activity [15]: No activity
- ED50 [16]: 45.8 mg/kg
- TD50 at 2 h [17]: > 100 mg/kg
- Activity [18]: No activity
- selectivity ratio [19]: > 2.18

Compound: NC(=O)N/N=C/c1ccc(Sc2ccc(Cl)cc2)cc1
- Dose [6]: 100 mg/kg
- Dose [7]: 30 mg/kg
- Dose [8]: 300 mg/kg
- Dose [11]: 100 mg/kg
- ED50 [20]: 16.2 mg/kg
- TD50 at 2 h [21]: 53.2 mg/kg
- Activity [22]: 4
- Activity [23]: 4
- Activity [24]: 1
- Activity [25]: 4
- Activity [26]: 4
- ED50 [27]: > 120 mg/kg
- selectivity ratio [28]: 3.28

Compound: C/C(=N/NC(N)=O)c1ccc(Oc2ccc(Br)cc2)cc1
- Dose [6]: 30 mg/kg
- Dose [7]: 30 mg/kg
- Dose [8]: 300 mg/kg
- Dose [10]: 300 mg/kg
- Dose [11]: 100 mg/kg
- ED50 [29]: 12.5 mg/kg
- ED50 [30]: > 110 mg/kg
- TD50 at 2 h [21]: 104 mg/kg
- Activity [13]: 4
- Activity [31]: 1
- Activity [32]: 3
- Activity [33]: 4
- ED50 [16]: 1.52 mg/kg
- TD50 [34]: > 500 mg/kg
- Activity [35]: 4

Compound: NC(=O)N/N=C\c1ccccc1Oc1ccccc1
- Activity [22]: 1
- Activity [23]: 1
- Activity [36]: No activity
- Activity [37]: No activity
- Activity [26]: 2

Compound: CC/C(=N/NC(N)=O)c1ccc(Sc2ccc(F)cc2)cc1
- Dose [6]: 30 mg/kg
- Dose [7]: 100 mg/kg
- Dose [10]: 100 mg/kg
- Dose [11]: 100 mg/kg
- Activity [1]: 3
- Activity [2]: No activity
- Activity [3]: 3
- Activity [4]: No activity
- Activity [5]: 2

Compound: Cc1ccccc1Oc1ccc(/C=N/NC(N)=O)cc1
- Dose [6]: 30 mg/kg
- Dose [7]: 100 mg/kg
- Dose [8]: 100 mg/kg
- Dose [9]: 100 mg/kg
- Dose [10]: 300 mg/kg
- Dose [11]: 300 mg/kg
- Activity [12]: No activity
- Activity [13]: 4
- Activity [32]: 4
- Activity [33]: 3
- ED50 [38]: 5.65 mg/kg
- TD50 [34]: > 500 mg/kg
- selectivity ratio [19]: > 88
- Activity [35]: 4

Compound: NC(=O)N/N=C/c1ccc(Sc2ccccc2)cc1
- Dose [6]: 30 mg/kg
- Dose [7]: 30 mg/kg
- Dose [11]: 300 mg/kg
- ED50 [20]: 15.6 mg/kg
- TD50 at 2 h [21]: 181 mg/kg
- Activity [22]: 4
- Activity [23]: 4
- Activity [36]: No activity
- Activity [25]: 4
- Activity [26]: 4
- ED50 [16]: 4.29 mg/kg
- TD50 [34]: > 496 mg/kg
- ED50 [27]: > 46 mg/kg

Compound: Cc1cccc(Oc2ccc(/C=N/NC(N)=O)cc2)c1C
- Dose [7]: 100 mg/kg
- Activity [12]: No activity
- Activity [39]: 1
- Activity [14]: No activity
- Activity [33]: 1
- Activity [18]: No activity

Compound: NC(=O)N/N=C/c1ccc(Oc2ccc(Cl)c(Cl)c2)cc1
- Dose [6]: 300 mg/kg
- Dose [7]: 30 mg/kg
- Dose [11]: 300 mg/kg
- Activity [22]: 4
- Activity [23]: 4
- Activity [36]: No activity
- Activity [25]: 2
- Activity [26]: 4

Compound: COc1ccc(Oc2ccc(/C=N/NC(N)=O)cc2)cc1
- logP [40]: 1.29
- Dose [6]: 100 mg/kg
- Dose [7]: 100 mg/kg
- Dose [11]: 300 mg/kg
- Activity [22]: 4
- Activity [23]: 4
- Activity [36]: No activity
- Activity [25]: 4
- Activity [26]: 4
